Results taken from ChEMBL document CHEMBL4376891, “Benzenesulfonamide Derivatives as Calcium/Calmodulin-Dependent Protein Kinase Inhibitors and Antiviral Agents against Dengue and Zika Virus Infections” (J Med Chem, 2020).
Activity calls are given as the source filed them. No cut-off for these calls is given here.

Tests used:
Zika virus [1] = assay: Antiviral activity against Zika virus infected in human BE(2)-C cells transfected with shLacZ assessed as NS3 protein expression at 3.125 uM incubated for 48 hrs by Western blot analysis (reference value: 100%); type: functional
dengue virus type 2 [2] = assay: Antiviral activity against Dengue virus 2 infected in human BE(2)-C cells transfected with shCaMKIIalpha assessed as NS3 protein expression at 3.125 uM incubated for 48 hrs by Western blot analysis (reference value: 100%); type: functional
dengue virus type 2 [3] = assay: Antiviral activity against DENV-2 NGC-N infected in Stat1-/- mouse assessed as overall mouse survival at 4 mg/kg, po dosed immediately following viral infection followed by daily dosing for 6 days (reference value: 0%); type: functional; conditions: 144 h
Zika virus [4] = assay: Antiviral activity against Zika virus infected in human BE(2)-C cells assessed as reduction in NS3 protein expression at 3.125 to 6.25 uM treated during 3 to 24 hrs post infection by Western blot analysis; type: functional, organism-based
Procedure, shortened: (§1)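 Time-of-addition design: BE(2)C cells were infected with DENV-2 or ZIKV at MOI 1. Compound at 3.125 or 6.25 μM was present either during adsorption (0–3 hpi) or afterward (3–24 hpi). Viral protein was immunoblotted against actin, with the ratio as % of the solvent control.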

dengue virus type 2 [5] = assay: Antiviral activity against Dengue virus 2 infected in human BE(2)-C cells assessed as NS3 protein expression at 12.5 uM incubated for 48 hrs by Western blot analysis (reference value: 100%); type: functional
Procedure, shortened: (§2)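 BE(2)C neuroblastoma cells in RPMI 1640 with 10% FBS were infected with DENV-2 PL046 at MOI 0.1 for 48 h, without or with compound at increasing concentrations. NS3 was immunoblotted with actin as loading control. The NS3:actin densitometry ratio was expressed as % of the DMSO control. Mean ± SD of 3 independent experiments.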

Zika virus [6] = conditions: 3.125 to 6.25 uM
dengue virus type 2 [7] = assay: Antiviral activity against Dengue virus 2 infected in human BE(2)-C cells assessed as NS3 protein expression at 6.25 uM treated during 3 to 24 hrs post infection by Western blot analysis (reference value: 100%); type: functional; procedure, shortened: as §1
Zika virus [8] = assay: Antiviral activity against Zika virus infected in human BE(2)-C cells assessed as NS3 protein expression at 12.5 uM incubated for 48 hrs by Western blot analysis (reference value: 100%); type: functional
Procedure, shortened: (§3)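 BE(2)C cells were infected with ZIKV PRVABC59 at MOI 0.1 for 48 h, with or without compound at increasing concentrations. Viral protein was immunoblotted with actin as loading control. The band-density ratio was given as % of the solvent control. Mean ± SD, 3 independent experiments.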

Zika virus [9] = assay: Antiviral activity against Zika virus infected in Stat1-/- mouse assessed as delay in virus-induced mouse mortality at 4 mg/kg/day, po dosed immediately following viral infection followed by daily dosing for 6 days (reference value: 13 days); type: functional, organism-based
Zika virus [10] = assay: Antiviral activity against Zika virus infected in Stat1-/- mouse assessed as time delay in virus-induced mouse mortality at 8 mg/kg/day, po dosed immediately following viral infection followed by daily dosing for 6 days (reference value: 13 days); type: functional
Zika virus [11] = assay: Antiviral activity against Zika virus infected in human BE(2)-C cells assessed as reduction in viral entry at 3.125 to 6.25 uM incubated for 90 mins by plaque-forming assay; type: functional, organism-based
Procedure, shortened: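 Virus entry: BE(2)C cells were incubated with DENV-2 or ZIKV for 90 min at 4 °C and washed cold. Cells were then treated with 3.125 or 6.25 μM compound at 37 °C for 1 h. Non-internalized virus was inactivated with 0.1 M glycine, pH 3, for 5 min. Cells were lysed by needle passage, and internalized virus was titrated by plaque assay. Mean ± SD, n = 3.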

dengue virus type 2 [12] = assay: Antiviral activity against Dengue virus 2 infected in human BE(2)-C cells assessed as NS3 protein expression at 0.39 uM incubated for 48 hrs by Western blot analysis (reference value: 100%); type: functional; procedure, shortened: as §2
dengue virus type 2 [13] = assay: Antiviral activity against Dengue virus 2 infected in human BE(2)-C cells transfected with shCaMKIIalpha assessed as NS3 protein expression at 6.25 uM incubated for 48 hrs by Western blot analysis (reference value: 100%); type: functional
dengue virus type 2 [14] = assay: Antiviral activity against Dengue virus 2 infected in human BE(2)-C cells transfected with shLacZ assessed as NS3 protein expression at 3.125 uM incubated for 48 hrs by Western blot analysis (reference value: 100%); type: functional
dengue virus type 2 [15] = assay: Antiviral activity against DENV-2 NGC-N infected in Stat1-/- mouse assessed as improvement in mouse survival by measuring median survival time at 2 mg/kg, po dosed 8 hrs after infection and ending at day 6 after infection (8 hrs delay) (reference value: 10 days); type: functional
dengue virus type 2 [16] = assay: Antiviral activity against DENV-2 NGC-N infected in Stat1-/- mouse assessed as effect on overall mouse survival at 2 to 8 mg/kg/day, po dosed immediately following viral infection followed by daily dosing for 6 days; type: functional, organism-based
Zika virus [17] = assay: Antiviral activity against Zika virus infected in human BE(2)-C cells assessed as NS3 protein expression at 1.56 uM incubated for 48 hrs by Western blot analysis (reference value: 100%); type: functional; procedure, shortened: as §3
dengue virus type 2 [18] = assay: Antiviral activity against Dengue virus 2 infected in human BE(2)-C cells assessed as NS3 protein expression at 1.56 uM incubated for 48 hrs by Western blot analysis (reference value: 100%); type: functional; procedure, shortened: as §2
Zika virus [19] = assay: Antiviral activity against Zika virus infected in human BE(2)-C cells assessed as NS3 protein expression at 6.25 uM incubated for 48 hrs by Western blot analysis (reference value: 100%); type: functional; procedure, shortened: as §3
BE(2)-C = assay: Cytotoxicity against human BE(2)-C cells assessed as reduction in cell viability up to 12.5 uM incubated overnight by trypan blue assay relative to control; type: cell-based
Procedure, shortened: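 Viable BE(2)C cell number after overnight exposure to compound up to 12.5 μM, counted by trypan blue exclusion; expressed as percent of solvent control, mean ± SD of 3 independent experiments.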

Zika virus [20] = assay: Antiviral activity against Zika virus infected in human BE(2)-C cells assessed as NS3 protein expression at 6.25 uM treated during 0 to 3 hrs post infection by Western blot analysis (reference value: 100%); type: functional; procedure, shortened: as §1
Zika virus [21] = assay: Antiviral activity against Zika virus infected in human BE(2)-C cells assessed as NS3 protein expression at 0.39 uM incubated for 48 hrs by Western blot analysis (reference value: 100%); type: functional; procedure, shortened: as §3
Sindbis virus = assay: Antiviral activity of eGFP-fused Sindbis virus infected in human HMC3 cells at 0.781 to 12.5 uM incubated for 24 hrs by immunofluorescence microscopy; type: functional, organism-based
dengue virus type 2 [22] = assay: Antiviral activity against eGFP-fused Dengue virus 2 infected in human BE(2)-C cells assessed as viral infection level by measuring intensity of eGFP emission from infected cells at 3.13 uM incubated for 24 hrs relative to control; type: functional
Procedure, shortened: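 BE(2)C cells, in RPMI 1640 with 10% FBS, were infected with DENV-2-eGFP reporter virus (MOI 1) for 24 h with or without compound, using DMSO as solvent control. Cells were fixed in 4% paraformaldehyde and stained with Hoechst, then imaged by high-content analysis. eGFP intensity per cell number is given as % of solvent control. Values are means of 3 experiments.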

Compound: COc1ccc(S(=O)(=O)N(CCCC(=O)C2CCCCCC2)c2ccccc2)cc1
- Activity (Zika virus [1]): 102%
- Activity (dengue virus type 2 [2]): 95.1%
- survival at 4 mg/kg (dengue virus type 2 [3]): 60%
- Activity (Zika virus [4]): inactive
- Activity (dengue virus type 2 [5]): 5.1%
- inhibition (Zika virus [6]): inactive
- Activity (dengue virus type 2 [7]): 55.3%
- Activity (Zika virus [8]): 0.1%
- Activity (Zika virus [9]): inactive
- Time (Zika virus [10]): 18 days
- Activity (Zika virus [11]): Dose-dependent effect
- Activity (dengue virus type 2 [12]): 90.8%
- Activity (dengue virus type 2 [13]): 75.4%
- Activity (dengue virus type 2 [14]): 62.2%
- MST (dengue virus type 2 [15]): 14 days
- Activity (dengue virus type 2 [16]): inactive
- Activity (Zika virus [17]): 62.2%
- Activity (dengue virus type 2 [18]): 75.2%
- Activity (Zika virus [19]): 4.1%
- Activity (BE(2)-C): Non-Toxic
- Activity (Zika virus [20]): 20.1%
- Activity (Zika virus [21]): 97.7%
- Activity (Sindbis virus): Active
- Activity (dengue virus type 2 [22]): 9.6%
